SMILES strings stand for the structures. Calls of active or inactive are those of the source. The calls are words filed in the database; no cut-off is given here. Bounds are passed on as bounds.

The subject of one data set is MCF-10A. The data set is described as follows: Cytotoxicity activity against human MCF-10A cells assessed as change in cell proliferation by MTT assay. Type of data set: toxicity, cell-based. Put shortly:
(§1)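 Cells seeded at 1.5 x 10^4/well and incubated overnight; sub-confluent cells treated at 37 °C for 24, 48 or 72 h. MTT added (final 1 mg/mL), 3 h at 37°C in the dark, formazan dissolved in DMSO, read at 590 nm. Expressed as % of vehicle; mean ± SEM of three experiments, each at least in quintuplicate.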

The test system of data set [1] is BT-549. The data set is described as follows: Antiproliferative activity against human BT-549 cells assessed as inhibition in cell proliferation at 1 to 10 uM incubated after 24 hrs by MTT assay. Conditions: dose 1-10 µM. Type of data set: functional, cell-based. A digest of the protocol: as §1
Data set [2] has as its target T1, Cannabinoid receptor 2 (Homo sapiens, UniProt P34972). In words: Agonist activity at human Cannabinoid receptor 2 in BT-549 cells transfected with CNR2 siRNA assessed as downregulation in ERK1/2 phosphorylation level at 10 uM and observed after 5 mins by Western blot analysis relative to control. It is filed as functional, cell-based. A digest of the protocol:
(§2)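 BT549 cells, untransfected or transfected with scramble oligo or CNR2 siRNA, incubated at 37°C with or without 10 μM compound for the indicated periods. Phospho-ERK1/2 measured by Western blot on whole lysates (20-40 µg/lane, SDS-PAGE, PVDF, enhanced chemiluminescence). Values compared with relative vehicle-treated cells.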
In general terms: In western blotting, separated proteins are transferred to a membrane and probed.

Data set [3] relates to BT-549. In words: Antiinflammatory activity in human BT-549 cells assessed as decrease in TNF-alpha level at 10 uM incubated for 48 hrs by ELISA method relative to control. It is filed as functional. Further details: scale not given: the % may be the effect or the level left. Put shortly: (§3)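 BT549 cells seeded at 1.5 x 10^4/well and treated after 24 h with vehicle or compound at 37 °C for 48 h. TNF-α and IL-6 in supernatant measured by ELISA at 450 nm against a recombinant cytokine standard curve (0-1000 pg/mL). Expressed as % of vehicle. Three independent experiments, each in triplicate.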
In general terms: ELISA stands for enzyme-linked immunosorbent assay.

Data set [4] deals with T1, Cannabinoid receptor 2. The data set is described as follows: Agonist activity at human Cannabinoid receptor 2 in BT-549 cells assessed as change in ERK1/2 phosphorylation level at 10 uM and observed after 10 min by westernblot analysis. It is filed as functional, cell-based. Put shortly:
as §2

The target of data set [5] is T1, Cannabinoid receptor 2. The data set is described as follows: Agonist activity at human Cannabinoid receptor 2 in BT-549 cells assessed as downregulation in ERK1/2 phosphorylation level at 10 uM by westernblot analysis. To be noted: filed as agonist, time 5-60 min, TDE = time-dependent effect. It is filed as functional, cell-based. Put shortly: as §2
Another data set deals with MDA-MB-231. The data set is described as follows: Antiproliferative activity against human triple negative MDA-MB-231 cells assessed as change in cell proliferation by MTT assay. It is filed as functional, cell-based. Put shortly:
as §1
A general note: Tetrazolium assays rely on reduction of a dye to a coloured formazan, in cell work by metabolically active cells.

A further data set deals with HCC1954. In words: Antiproliferative activity against human HER2-positive HCC1954 cells assessed as change in cell proliferation by MTT assay. It is filed as functional, cell-based. A digest of the protocol:
as §1

Data set [6] concerns BT-549. The data set is described as follows: Antiinflammatory activity in human BT-549 cells transfected with CNR2 siRNA assessed as decrease in IL-6 level at 10 uM incubated for 48 hrs by ELISA method. Type of data set: functional, cell-based. A digest of the protocol: (§4)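 BT549 cells seeded at 1.5 x 10^4 cells/well, transfected with 50 nM CNR2 siRNA or scramble oligo, then treated with vehicle or 10 μM compound at 37 °C for 48 h. TNF-α and IL-6 in supernatant measured by ELISA at 450 nm. Expressed as % of vehicle; mean ± SEM of three experiments in triplicate.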

Another data set has as its target Cannabinoid receptor 1 (Homo sapiens, UniProt P21554). In words: Agonist activity at human recombinant Cannabinoid receptor 1 by GTPgammaS binding assay. Type of data set: functional. A digest of the protocol:
(§5)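 [35S]GTPγS filtration assay. Membranes (5 µg CB2 or 10 µg/well CB1), permeabilized with equal mass of saponin, preincubated 20 min at room temperature with compound (0-100 μM) in 20 mM HEPES, 100 mM NaCl, 10 mM MgCl2, 10 µM GDP, pH 7.4. Then 0.3 nM [35S]GTPγS for 30 min at 37 °C. Quintuplicate, ≥3 experiments. pEC50 from non-linear fit.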

Data set [7] deals with T1, Cannabinoid receptor 2. The data set is described as follows: Agonist activity at human recombinant Cannabinoid receptor 2 by GTPgammaS binding assay. To be noted: read-out: EC50. Type of data set: functional. A digest of the protocol:
as §5

Data set [8] has as its target T1, Cannabinoid receptor 2. In words: Displacement of [3H]CP55,940 from human CB2 receptor expressed in CHO cells membrane assessed as residual activity at 0.1 uM by scintillation counting analysis relative to control. It is filed as cell membranes. A digest of the protocol:
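Membranes (2.5 µg) from CHO cells stably expressing human CB2, in 50 mM Tris-HCl, 5 mM MgCl2, 1 mM CaCl2, 2 mg/mL BSA, pH 7.4. Incubated 30 min at 37 °C with 0.8 nM [3H]CP55,940 and 0.1 µM compound (final). Nonspecific binding with 1 µM unlabelled CP55,940. Filtered on PEI-soaked GF/B filters, scintillation counted. Quintuplicate, ≥3 experiments.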

The test system of data set [9] is BT-549. In words: Antiinflammatory activity in human BT-549 cells assessed as decrease in IL-6 level at 10 uM incubated for 48 hrs by ELISA method relative to control. Type of data set: functional. Details: scale not given: the % may be the effect or the level left. A digest of the protocol: as §3
The subject of data set [10] is BT-549. The data set is described as follows: Antiproliferative activity against human BT-549 cells assessed as inhibition in cell proliferation incubated after 72 hrs by MTT assay. Type of data set: functional, cell-based. To be noted: dose 0.1-10 µM. Put shortly:
as §1

The subject of data set [11] is BT-549. In words: Antiinflammatory activity in human BT-549 cells transfected with CNR2 siRNA assessed as decrease in TNF-alpha level at 10 uM incubated for 48 hrs by ELISA method. It is filed as functional, cell-based. Put shortly: as §4
The target in data set [12] is T1, Cannabinoid receptor 2. In words: Agonist activity at human Cannabinoid receptor 2 in BT-549 cells assessed as downregulation in ERK1/2 phosphorylation level at 10 uM and observed within 5 min by Western blot analysis relative to control. Type of data set: functional, cell-based. A digest of the protocol: as §2
Data set [13] deals with BT-549. In words: Antiproliferative activity against human BT-549 cells transfected with CNR2 siRNA assessed as inhibition of cell proliferation at 10 uM incubated after 24 hrs by MTT assay. Type of data set: functional, cell-based. Put shortly:
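BT549 cells transfected with 50 nM CNR2 siRNA or scramble control by lipofection. After 24 h, treated with vehicle or 10 µM compound for a further 24 h. Viability by MTT (1 mg/mL, 3 h, 37°C, 590 nm).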

Data set [14] deals with BT-549. In words: Inhibition of colony formation in human BT-549 cells assessed as decrease in number of colonies at 10 uM incubated for 14 days by inverted phase contrast microscope relative to control. Type of data set: functional. Further details: scale not given: the % may be the effect or the level left. Conditions: time 14 day. A digest of the protocol: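 BT549 seeded at 1 x 10^3 cells/well and grown at 37 °C for at least 14 days with vehicle or compound. Colonies fixed and stained with 6% glutaraldehyde/0.5% crystal violet for 30 min, then counted by inverted phase-contrast microscopy (10x). Expressed as % of vehicle. Three independent experiments, each at least in triplicate.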

T1 sequence (P34972 whole entry): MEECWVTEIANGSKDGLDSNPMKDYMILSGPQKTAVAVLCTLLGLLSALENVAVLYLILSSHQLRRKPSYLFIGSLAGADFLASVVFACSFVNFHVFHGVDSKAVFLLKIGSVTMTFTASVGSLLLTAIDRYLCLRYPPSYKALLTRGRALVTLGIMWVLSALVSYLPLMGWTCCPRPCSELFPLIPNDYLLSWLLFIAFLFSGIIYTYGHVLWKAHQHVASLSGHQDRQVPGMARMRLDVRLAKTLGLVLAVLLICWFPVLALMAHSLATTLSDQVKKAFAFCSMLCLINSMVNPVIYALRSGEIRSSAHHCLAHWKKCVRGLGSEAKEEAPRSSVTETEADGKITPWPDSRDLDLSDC
Sequence of Cannabinoid receptor 1 (P21554 whole entry): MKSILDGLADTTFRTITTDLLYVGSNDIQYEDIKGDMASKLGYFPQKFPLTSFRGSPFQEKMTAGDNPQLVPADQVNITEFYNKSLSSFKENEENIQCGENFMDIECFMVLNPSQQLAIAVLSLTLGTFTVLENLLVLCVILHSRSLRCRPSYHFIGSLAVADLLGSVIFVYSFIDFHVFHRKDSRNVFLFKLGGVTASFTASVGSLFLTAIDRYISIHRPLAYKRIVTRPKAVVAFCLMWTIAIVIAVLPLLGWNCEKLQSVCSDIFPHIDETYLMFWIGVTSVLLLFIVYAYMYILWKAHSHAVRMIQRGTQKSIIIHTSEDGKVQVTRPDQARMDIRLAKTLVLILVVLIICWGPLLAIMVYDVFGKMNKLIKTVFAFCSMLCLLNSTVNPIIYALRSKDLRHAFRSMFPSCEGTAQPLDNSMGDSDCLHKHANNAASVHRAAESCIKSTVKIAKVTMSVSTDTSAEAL

With `O=C1c2ccc(OS(=O)(=O)c3cccs3)cc2OC2(CCCCC2)N1Cc1ccccc1`, the Activity entry in the data set on MCF-10A is “Non-Toxic”; in the data set on BT-549 [3], “<=50%”; at Cannabinoid receptor 2 [5] it was “Tde”; at Cannabinoid receptor 2 [8] it was less than 80%; in the data set with BT-549 [9] it was “<=70%”; on Cannabinoid receptor 2 [12] it was 30%. Further, the Activity in the data set on BT-549 [14] is 75.4%. For the same molecule, the inhibition result in the data set with BT-549 [1] was “Active”. Further, the outcome at Cannabinoid receptor 2 [2], on Cannabinoid receptor 2 [4], in the data set on BT-549 [6], with BT-549 [11] and with BT-549 [13] was inactive. In addition, the outcome in the data set on MDA-MB-231 and in the data set with HCC1954 was Active. Besides, the EC50 is greater than 10 µM at Cannabinoid receptor 1 (read-out: EC50), greater than 10 µM at Cannabinoid receptor 1 (read-out: pEC50 (converted)) and 0.11 µM at Cannabinoid receptor 2 [7]. Moreover, the inhibition entry in the data set on BT-549 [10] was “Dose-Dependent Effect”.

For the origin of these results see ChEMBL document CHEMBL5625181, “Exploring the 1,3-benzoxazine chemotype for cannabinoid receptor 2 as a promising anti-cancer therapeutic” (Eur J Med Chem, 2023).
